Experimental data from different studies.
Each line is one published result; the experiments were not run side by side.
Target: Activin receptor type-1B (ACVR1B, Homo sapiens, UniProt P36896)
One construct used (P36896 24-505): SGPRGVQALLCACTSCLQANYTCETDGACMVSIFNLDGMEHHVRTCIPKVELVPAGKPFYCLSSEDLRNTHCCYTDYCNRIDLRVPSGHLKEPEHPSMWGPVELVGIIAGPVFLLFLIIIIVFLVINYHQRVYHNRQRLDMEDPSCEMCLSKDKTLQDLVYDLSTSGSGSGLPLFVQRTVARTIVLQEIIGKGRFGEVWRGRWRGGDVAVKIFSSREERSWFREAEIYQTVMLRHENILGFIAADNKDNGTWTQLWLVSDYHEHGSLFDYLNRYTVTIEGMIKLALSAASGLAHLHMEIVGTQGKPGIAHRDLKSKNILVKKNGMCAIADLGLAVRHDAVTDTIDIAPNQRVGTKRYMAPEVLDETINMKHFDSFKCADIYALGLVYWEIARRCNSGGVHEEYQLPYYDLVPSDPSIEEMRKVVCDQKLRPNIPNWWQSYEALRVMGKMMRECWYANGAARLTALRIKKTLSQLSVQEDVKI

SMILES	read-out	technique	tested at	remaining binding [%]
C[C@@H]1CCN(c2nccc(-c3cnn4ncccc34)n2)C1	binding	–	1 µM	76
O=C(c1ccc(Nc2ncc(Cl)c(-c3ccc(Cl)s3)n2)cc1)N1CCC(N2CCCC2)CC1	binding	competition with immobilised ligand	1 µM	58
CS(=O)(=O)NCC[C@H](NC(=O)c1cncc2c1cnn2-c1ccc(F)cc1)c1ccnc(S(C)(=O)=O)c1	cell-free assay	competition with immobilised ligand	1 µM	100
COc1ncc2cc3ccccc3nc2c1C#N	cell-free assay	competition with immobilised ligand	5 µM	88
COc1ccnn2ncc(-c3ccnc(N(C)C)n3)c12	binding	–	1 µM	85
Nc1ncc2c(n1)-c1c([nH]c3ccc(C#CC4CC4)cc13)CCCC2	binding	competition with immobilised ligand	1 µM	89
O=C(NCCCN1CCOCC1)c1ccc(Nc2ncc(Cl)c(-c3ccc(Cl)s3)n2)cc1	binding	competition with immobilised ligand	1 µM	59
CCN1CCN(Cc2ccc(C(=O)Nc3ccc(C)c(Oc4ccc5c(c4)CC(=O)N5)c3)cc2C(F)(F)F)CC1	binding	competition with immobilised ligand	1 µM	100
O=C(NCc1ncc(C(F)(F)F)cc1Cl)c1ccc2c(c1)C1(CCS(=O)(=O)CC1)[C@H](C1CC1)N2S(=O)(=O)c1ccc(F)cc1	cell-free assay	competition with immobilised ligand	1 µM	94
N#Cc1ccccc1CSc1nnc2c(n1)[nH]c1ccccc12	binding	competition with immobilised ligand	10 µM	91
C[C@@H]1CN(c2ccc3ncc(-c4ccc5[nH]nc(C6CC6)c5c4)n3n2)C[C@H](C)O1	binding	competition with immobilised ligand	0.5 µM	100
CC(C)(C)c1ccc(-c2nc(CBr)nn2-c2cccc(O)c2)cc1	cell-free assay	competition with immobilised ligand	10 µM	100
CC(=O)C1=C(C)N(c2cccc(C(F)(F)F)c2)C(=O)N[C@@H]1c1ccc(C#N)nc1	cell-free assay	competition with immobilised ligand	1 µM	100
Cc1cnc(Nc2ccc(C(=O)N3CCC(N4CCCC4)CC3)cc2)nc1-c1cc2ccccc2s1	binding	competition with immobilised ligand	1 µM	33
N[C@@H]1CCN(c2nccc(-c3cnn4ncccc34)n2)C1	binding	–	1 µM	100
CNC(=O)[C@@H]1CC[C@@H](n2c(-c3ccc4cnccc4c3)nc3ccc(C(=O)NCc4cccc(C(N)=O)c4)cc32)C1	binding	competition with immobilised ligand	1 µM	100
CCC(=O)N[C@@H]1CC[C@H](C(=O)N(C)c2ccc(-c3nc4ccccc4o3)cc2)C1	cell-free assay	competition with immobilised ligand	1 µM	100
CN(c1nccc(-c2cnn3ncccc23)n1)C1CC1	binding	–	1 µM	100
COc1ccc2c(c1)O[C@@H](c1ccc(OC)c(OC)c1)C[C@H]2NC(=O)C1(c2ccc3c(c2)OC(F)(F)O3)CC1	cell-free assay	competition with immobilised ligand	1 µM	67
c1cnn2ncc(-c3ccnc(N4CCC45COC5)n3)c2c1	binding	–	1 µM	82
CC(C)CC(=O)N1CCc2nc(-c3ccc(Br)cc3)nc(N(C)Cc3ccccc3)c2C1	cell-free assay	competition with immobilised ligand	0.1 µM	89
COc1cnc(Nc2cccc(S(N)(=O)=O)c2)nc1N1CCN(c2ccccc2)CC1	binding	competition with immobilised ligand	1 µM	98
F[C@@H]1CCN(c2nccc(-c3cnn4ncccc34)n2)C1	binding	–	1 µM	100
CN(C)c1ncnc(-c2ccc3nc(Nc4cc(CN5CCN(C(=O)CC(F)(F)F)CC5)ccn4)[nH]c3c2)c1Cl	cell-free assay	competition with immobilised ligand	1 µM	91
O=C(NCC1CCOCC1)c1n[nH]cc1NC(=O)c1c(F)cccc1F	binding	competition with immobilised ligand	1 µM	100
